Results: ChEMBL document CHEMBL1149790, “Synthesis of some novel thiourea derivatives obtained from 5-[(4-aminophenoxy)methyl]-4-alkyl/aryl-2,4-dihydro-3H-1,2,4-triazole-3-thiones and evaluation as antiviral/anti-HIV and anti-tuberculosis agents” (Eur J Med Chem, 2008)
Converted amounts (≈) assume the structure as drawn.

Assays:
Punta Toro virus = test: Antiviral activity against Punta Toro virus in african green monkey Vero cells assessed as reduction of virus-induced cytopathogenicity; assay type: functional
How it was run: (§1)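 Confluent cell monolayers (E6SM, HEL, HeLa or Vero, per line) inoculated with 100 CCID50 virus; 1 h adsorption, residual virus removed, then incubated with compound at 400, 200, 100 … µg/ml. Cytopathicity scored once complete in untreated virus controls; MIC = concentration inhibiting virus-induced cytopathicity.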

[1] = test system: Vesicular stomatitis virus; test: Antiviral activity against in Vesicular stomatitis virus in human HEL cells assessed as reduction of virus-induced cytopathogenicity; assay type: functional; how it was run: as §1
[2] = Cytotoxicity against human MT4 cells by MTT assay; assay type: cell-based
How it was run: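 Mock-infected MT-4 cells (6 × 10⁵ cells/ml) with serial five-fold compound dilutions in triplicate; MTT reduction read at 540 and 690 nm after 5 days, median OD of three wells; CC50 = concentration reducing OD540 of mock-infected control by 50%.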

[3] = Cytotoxicity against human HeLa cells; assay type: cell-based
How it was run: (§2)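 Uninfected cell cultures exposed to test compounds alongside antiviral assays; minimum cytotoxic concentration (MCC) = concentration causing a microscopically detectable alteration of cell morphology.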

[4] = test system: Vesicular stomatitis virus; test: Antiviral activity against vesicular stomatitis virus in human HeLa cells assessed as inhibition of virus-induced cytopathogenicity; assay type: functional; how it was run: as §1
[5] = Cytotoxicity against human HEL cells assessed as alteration of cell morphology; assay type: cell-based; how it was run: as §2
Coxsackievirus B4 [6] = test: Antiviral activity against Coxsackie virus B4 in human HeLa cells assessed as inhibition of virus-induced cytopathogenicity; assay type: functional; settings: Enterovirus B; how it was run: as §1
Vero = test: Cytotoxicity against african green monkey Vero cells; assay type: cell-based; settings: chlorocebus sabaeus; how it was run: as §2
[7] = test system: Human immunodeficiency virus 2; test: Antiviral activity against HIV2 ROD in human MT4 cells assessed as protection against virus-induced cytopathogenicity by MTT assay; assay type: functional, organism-based; design: Activity: concentration or dose not given beside the values; settings: for IC50: Human immunodeficiency virus 2, ROD, MT4
How it was run: (§3)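 MT-4 cells at 6 × 10⁵ cells/ml infected with HIV-1 IIIB or HIV-2 ROD at 100–300 CCID50; compounds in serial five-fold dilutions, triplicate mock- and virus-infected wells. MTT viability read at 540 and 690 nm after 5 days, median OD of three wells; EC50 = 50% protection from viral cytopathic effect.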

Human alphaherpesvirus 1 [8] = test: Antiviral activity against thymidine kinase deficient and acyclovir resistant HSV1 KOS in human E6SM cells assessed as reduction of virus-induced cytopathogenicity; assay type: functional; settings: Human alphaherpesvirus 1, KOS; how it was run: as §1
Human alphaherpesvirus 1 [9] = test: Antiviral activity against HSV1 KOS in human HEL cells assessed as reduction of virus-induced cytopathogenicity; assay type: functional; settings: Human alphaherpesvirus 1, KOS; how it was run: as §1
Human alphaherpesvirus 2 [10] = test: Antiviral activity against HSV2 G in human E6SM cells assessed as reduction of virus-induced cytopathogenicity; assay type: functional; settings: Human alphaherpesvirus 2, G; how it was run: as §1
Human alphaherpesvirus 2 [11] = test: Antiviral activity against HSV2 G in human HEL cells assessed as reduction of virus-induced cytopathogenicity; assay type: functional; settings: Human alphaherpesvirus 2, G; how it was run: as §1
Human alphaherpesvirus 1 [12] = test: Antiviral activity against thymidine kinase deficient and acyclovir resistant HSV1 KOS in human HEL cells assessed as reduction of virus-induced cytopathogenicity; assay type: functional; settings: Human alphaherpesvirus 1, KOS; how it was run: as §1
[13] = test system: Respiratory syncytial virus; test: Antiviral activity against respiratory syncytial virus in human HeLa cells assessed as inhibition of virus-induced cytopathogenicity; assay type: functional; how it was run: as §1
Coxsackievirus B4 [14] = test: Antiviral activity against Coxsackie virus B4 in african green monkey Vero cells assessed as reduction of virus-induced cytopathogenicity; assay type: functional; settings: Enterovirus B; how it was run: as §1
Human respirovirus 3 = test: Antiviral activity against Parainfluenza 3 virus in african green monkey Vero cells assessed as reduction of virus-induced cytopathogenicity; assay type: functional; how it was run: as §1
[15] = Cytotoxicity against human E6SM cells; assay type: cell-based; settings: E6SM cells; how it was run: as §2
[16] = test system: Vesicular stomatitis virus; test: Antiviral activity against in Vesicular stomatitis virus in human E6SM cells assessed as reduction of virus-induced cytopathogenicity; assay type: functional; how it was run: as §1
[17] = test system: Human immunodeficiency virus 1; test: Antiviral activity against HIV1 3B in human MT4 cells assessed as protection against virus-induced cytopathogenicity by MTT assay; assay type: functional, organism-based; design: Activity: concentration or dose not given beside the values; settings: for IC50: Human immunodeficiency virus 1, 3B, MT4; how it was run: as §3
Human alphaherpesvirus 1 [18] = test: Antiviral activity against HSV1 KOS in human E6SM cells assessed as reduction of virus-induced cytopathogenicity; assay type: functional; settings: Human alphaherpesvirus 1, KOS; how it was run: as §1
[19] = test system: Mammalian orthoreovirus 1; test: Antiviral activity against Reo virus 1 in african green monkey Vero cells assessed as reduction of virus-induced cytopathogenicity; assay type: functional; how it was run: as §1
Sindbis virus = test: Antiviral activity against Sindbis virus in african green monkey Vero cells assessed as reduction of virus-induced cytopathogenicity; assay type: functional; how it was run: as §1

Row | SMILES | MIC (Punta Toro virus) | MIC [1] | MCC [3] | MIC [4] | MCC [5] | MIC (Coxsackievirus B4 [6]) | Activity (Vero) | MIC (Human alphaherpesvirus 1 [8]) | MIC (Human alphaherpesvirus 1 [9]) | MIC (Human alphaherpesvirus 2 [10]) | MIC (Human alphaherpesvirus 2 [11]) | MIC (Human alphaherpesvirus 1 [12]) | MIC [13] | MIC (Coxsackievirus B4 [14]) | MIC (Human respirovirus 3) | MCC [15] | MIC [16] | MIC (Human alphaherpesvirus 1 [18]) | MIC [19] | MIC (Sindbis virus) | also measured
1 | CNC(=S)Nc1ccc(-c2n[nH]c(=S)n2C)cc1 | > 80 mg/L | > 80 mg/L | 400 µg/mL | > 80 mg/L | 400 µg/mL | > 80 mg/L | 400 µg/mL | > 80 mg/L | 240 mg/L (≈ 859 µM) | 240 mg/L (≈ 859 µM) | 240 mg/L (≈ 859 µM) | > 80 mg/L | > 80 mg/L | > 80 mg/L | > 80 mg/L | 400 µg/mL | > 80 mg/L | 240 mg/L (≈ 859 µM) | > 80 mg/L | > 80 mg/L | CC50 [2]: 80.3 mg/L (≈ 287 µM); Activity [7]: 0%; IC50 [7]: > 80.3 mg/L; Activity [17]: 1%; IC50 [17]: > 80.3 mg/L
2 | CNC(=S)Nc1ccc(-c2nnc(SCc3ccccc3)n2C)cc1 | > 16 mg/L | > 16 mg/L | 80 µg/mL | > 16 mg/L | ≥ 16 µg/mL | > 16 mg/L | 80 µg/mL | > 16 mg/L | > 16 mg/L | > 16 mg/L | > 16 mg/L | > 16 mg/L | > 16 mg/L | > 16 mg/L | > 16 mg/L | ≥ 16 µg/mL | > 16 mg/L | > 16 mg/L | > 16 mg/L | > 16 mg/L | CC50 [2]: 75.4 mg/L (≈ 204 µM); Activity [7]: 6%; IC50 [7]: > 75.4 mg/L; Activity [17]: 2.5%; IC50 [17]: > 75.4 mg/L
3 | CCCCCCNC(=S)Nc1ccc(-c2n[nH]c(=S)n2-c2ccccc2)cc1 | > 80 mg/L | > 16 mg/L | 400 µg/mL | > 80 mg/L | ≥ 16 µg/mL | > 80 mg/L | 400 µg/mL | > 16 mg/L | > 16 mg/L | > 16 mg/L | > 16 mg/L | > 16 mg/L | > 80 mg/L | > 80 mg/L | > 80 mg/L | ≥ 16 µg/mL | > 16 mg/L | > 16 mg/L | > 80 mg/L | > 80 mg/L | CC50 [2]: 3.99 mg/L (≈ 9.69 µM); Activity [7]: 3%; IC50 [7]: > 3.99 mg/L; Activity [17]: 16%; IC50 [17]: > 3.99 mg/L
4 | NC(=O)c1ncn([C@@H]2O[C@H](CO)[C@@H](O)[C@H]2O)n1 [RIBAVIRIN] | 48 mg/L (≈ 197 µM) | 240 mg/L (≈ 983 µM) | > 400 µg/mL | 48 mg/L (≈ 197 µM) | > 400 µg/mL | 240 mg/L (≈ 983 µM) | > 400 µg/mL | 48 mg/L (≈ 197 µM) | 9.6 mg/L (≈ 39.3 µM) | 48 mg/L (≈ 197 µM) | 48 mg/L (≈ 197 µM) | 48 mg/L (≈ 197 µM) | 9.6 mg/L (≈ 39.3 µM) | > 400 mg/L | 48 mg/L (≈ 197 µM) | > 400 µg/mL | 240 mg/L (≈ 983 µM) | 9.6 mg/L (≈ 39.3 µM) | 48 mg/L (≈ 197 µM) | 240 mg/L (≈ 983 µM) | 
5 | C=CCNC(=S)Nc1ccc(-c2n[nH]c(=S)n2-c2ccccc2)cc1 | > 400 mg/L | > 80 mg/L | ≥ 400 µg/mL | > 400 mg/L | ≥ 80 µg/mL | > 400 mg/L | >= 400 ug ml-1 | > 80 mg/L | > 80 mg/L | > 80 mg/L | > 80 mg/L | > 80 mg/L | > 400 mg/L | > 400 mg/L | > 400 mg/L | ≥ 80 µg/mL | > 80 mg/L | > 80 mg/L | > 400 mg/L | > 400 mg/L | CC50 [2]: 55.1 mg/L (≈ 150 µM); Activity [7]: 0%; IC50 [7]: > 55.1 mg/L; Activity [17]: 13.5%; IC50 [17]: > 55.1 mg/L
6 | Nc1ncnc2c1ncn2C[C@H](O)CO [(S)-DHPA] | > 400 mg/L |  | > 400 µg/mL | > 400 mg/L |  | > 400 mg/L | > 400 µg/mL |  |  |  |  |  | > 400 mg/L | > 400 mg/L | > 400 mg/L |  |  |  | > 400 mg/L | > 400 mg/L | 
